Data taken from ChEMBL document CHEMBL2412993, “Antiprotozoal activity of bicyclic diamines with a N-methylpiperazinyl group at the bridgehead atom” (Bioorg Med Chem, 2013).
The source made the active and inactive calls. The rule behind the calls is not given here.

How the values were obtained:
[1] = Selectivity index, ratio of IC50 for rat L6 cells to IC50 for bloodstream form of Trypanosoma brucei rhodesiense STIB 900; type: toxicity, cell-based; settings: read-out: Ratio IC50
Outline: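 Medium was MEM with 2-mercaptoethanol and 15% heat-inactivated horse serum, dilutions 90 to 0.123 µg/mL. Wells held 10^4 STIB 900 bloodstream forms or rat L-6 myoblasts. Dye was added for a further 2–4 h, then fluorescence read (ex 536/em 588 nm) as % of control. SI is L-6 IC50 over parasite IC50.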

Plasmodium falciparum = test: Antiprotozoal activity against chloroquine- and pyrimethamine-resistant Plasmodium falciparum K1 after 48 hrs by [3H]-hypoxanthine incorporation assay; type: functional, organism-based
Outline: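 Infected human red cells in RPMI 1640 with 5% Albumax, exposed to serial dilutions from 5 to 0.078 µg/mL for 48 h at 37 °C under reduced oxygen. [3H]-hypoxanthine (0.5 µCi/well) added, then a further 24 h. Cells harvested onto filters and scintillation counted as % of untreated control. IC50 taken from sigmoidal curves; duplicate, repeated once.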

L6 = test: Cytotoxicity against rat L6 cells after 72 hrs by microplate fluorometry; type: cell-based; settings: L6, 72 h
Outline: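 Rat skeletal myoblasts (L-6) run in the same Alamar Blue microplate format: MEM with 2-mercaptoethanol and 15% heat-inactivated horse serum, dilutions 90 to 0.123 µg/mL, 72 h at 37 °C in 5% CO₂. Alamar Blue for a further 2–4 h, fluorescence at ex 536 / em 588 nm as percent of control. Mefloquine standard.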

[2] = system: Trypanosoma brucei rhodesiense; test: Antiprotozoal activity against bloodstream form of Trypanosoma brucei rhodesiense STIB 900 after 72 hrs by microplate fluorometry; type: functional, organism-based; settings: STIB 900, 72 h
Outline: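 Bloodstream forms (10⁴/well) in MEM with 2-mercaptoethanol and 15% heat-inactivated horse serum, serial dilutions 90 to 0.123 µg/mL, 72 h at 37 °C under 5% CO₂. Alamar Blue added for a further 2–4 h. Fluorescence read at ex 536 / em 588 nm and expressed as percent of control. Melarsoprol standard.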

[3] = Selectivity index, ratio of IC50 for rat L6 cells to IC50 for chloroquine- and pyrimethamine-resistant Plasmodium falciparum K1; type: toxicity, cell-based; settings: L6 cells versus Plasmodium falciparum K1, read-out: Ratio IC50
Outline: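 The L-6 IC50 comes from the 72 h Alamar Blue assay on rat myoblasts (MEM, 15% horse serum, 90–0.123 µg/mL). The K1 IC50 comes from [3H]-hypoxanthine uptake by infected human red cells: 48 h exposure to 5–0.078 µg/mL, then 24 h with label. SI is L-6 IC50 over K1 IC50.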

Plasmodium berghei [4] = test: Antiprotozoal activity against bloodstream form of Plasmodium berghei ANKA infected in NMRI mouse assessed as mean survival time at 50 mg/kg, ip qd for administered starting 4 h post-infection for 4 consecutive days (reference value: 6 to 7 days); settings: route intraperitoneal
Plasmodium berghei [5] = test: Antiprotozoal activity against Plasmodium berghei ANKA infected in NMRI mouse assessed as reduction in parasitemia at 50 mg/kg, ip qd for administered starting 4 h post-infection for 4 consecutive days; set-up: scale not given: the % may be the effect or the level left; settings: route intraperitoneal
[6] = system: Trypanosoma brucei rhodesiense; test: Antiprotozoal activity against bloodstream form of Trypanosoma brucei rhodesiense STIB 900 infected in NMRI mouse assessed as reduction in parasitemia at 50 mg/kg, ip qd for administered 3 days post-inoculation for 4 consecutive days; type: functional, organism-based; set-up: dose 50 mg/kg

For `CCN(CC)CC(=O)NC1CC2(N3CCN(C)CC3)CC(c3ccccc3)C1C(c1ccccc1)C2` (racemic), the selectivity ratio [1] was 39.4, the IC50 (Plasmodium falciparum) was 0.37 µM and the IC50 (L6) was 26.4 µM. For the same compound, the IC50 [2] was 0.67 µM and the selectivity ratio [3] was 71.3.
`CN1CCN(C23CC(NC(=O)CCN4CCCCC4)C(C(c4ccccc4)C2)C(c2ccccc2)C3)CC1` (racemic) showed a selectivity ratio [1] of 12.1, an IC50 (Plasmodium falciparum) of 0.23 µM and an IC50 (L6) of 15.3 µM. For the same compound, the IC50 [2] was 1.27 µM and the selectivity ratio [3] was 66.7.
Compound `CCN(CC)CCCC(C)Nc1ccnc2cc(Cl)ccc12` (centres undefined) [CHLOROQUINE] has a Time (Plasmodium berghei [4]) of 20 days and an Activity (Plasmodium berghei [5]) of 99.6%.
Compound `CN1CCN(C23CC(NCCCN4CCCC4)C(C(c4ccccc4)C2)C(c2ccccc2)C3)CC1` (racemic) has a selectivity ratio [1] of 14.1, an IC50 (Plasmodium falciparum) of 0.67 µM and an IC50 (L6) of 22.6 µM. It also gave an IC50 [2] of 1.61 µM and a selectivity ratio [3] of 33.8.
`C[C@@H]1CC[C@H]2[C@@H](C)C(=O)O[C@@H]3O[C@@]4(C)CC[C@@H]1[C@]32OO4` [ARTEMISININ] gave an IC50 (Plasmodium falciparum) of 0.0064 µM and a selectivity ratio [3] of 70.4.
In the case of `CN1CCN(C23CC(NC(=O)CCN4CCCC4)C(C(c4ccccc4)C2)C(c2ccccc2)C3)CC1` (racemic), the selectivity ratio [1] is reported as 13.6, the IC50 (Plasmodium falciparum) is reported as 0.55 µM and the IC50 (L6) is reported as 42.2 µM. It also gave an IC50 [2] of 3.1 µM and a selectivity ratio [3] of 76.7.
Work on `CN1CCN(C23CCN(CCCN4CCCC4)C(C(c4ccccc4)C2)C(c2ccccc2)C3)CC1` (racemic) yielded a selectivity ratio [1] of 16.8, an IC50 (Plasmodium falciparum) of 0.06 µM and a Time (Plasmodium berghei [4]) of 4 days. The Activity (Plasmodium berghei [5]) was 0%, the IC50 (L6) was 43.5 µM and the IC50 [2] was 2.59 µM. The selectivity ratio [3] was 726.
In the case of `CN1CCN(C23CC(NC(=O)CN4CCCCC4)C(C(c4ccccc4)C2)C(c2ccccc2)C3)CC1` (racemic), the selectivity ratio [1] is reported as 235, the IC50 (Plasmodium falciparum) is reported as 0.35 µM and the Activity [6] is reported as “inactive”. It also gave an IC50 (L6) of 22.1 µM, an IC50 [2] of 0.094 µM and a selectivity ratio [3] of 63.2.
For `CCN(CC)C(=O)CNC1CC2(N3CCN(C)CC3)CC(c3ccccc3)C1C(c1ccccc1)C2` (racemic), the selectivity ratio [1] was 75.9, the IC50 (Plasmodium falciparum) was 1.16 µM and the IC50 (L6) was 37.9 µM. It also gave an IC50 [2] of 0.5 µM and a selectivity ratio [3] of 32.7.
With `CCN(CC)CCCN1CCC2(N3CCN(C)CC3)CC(c3ccccc3)C1C(c1ccccc1)C2` (racemic) the selectivity ratio [1] was 26.6, the IC50 (Plasmodium falciparum) was 0.06 µM and the Time (Plasmodium berghei [4]) was 4 days. The Activity (Plasmodium berghei [5]) was 17%, the IC50 (L6) was 68.1 µM and the IC50 [2] was 2.56 µM. For the same compound, the selectivity ratio [3] was 1140.
`CN1CCN(C23CC(NCCC(=O)N4CCCC4)C(C(c4ccccc4)C2)C(c2ccccc2)C3)CC1` (racemic) gave a selectivity ratio [1] of 42.9, an IC50 (Plasmodium falciparum) of 0.59 µM and an IC50 (L6) of 21.4 µM. The IC50 [2] was 0.5 µM and the selectivity ratio [3] was 36.4.
With `c1ccc(C2CC3(N4CCCCC4)CC(NCCCN4CCCC4)C2C(c2ccccc2)C3)cc1` (racemic) the selectivity ratio [1] was 13.4 and the IC50 [2] was 2.02 µM.
In the case of `CCN(CC)CCC(=O)NC1CC2(N3CCN(C)CC3)CC(c3ccccc3)C1C(c1ccccc1)C2` (racemic), the selectivity ratio [1] is reported as 15.7, the IC50 (Plasmodium falciparum) is reported as 0.67 µM and the IC50 (L6) is reported as 35.9 µM. The IC50 [2] was 2.29 µM and the selectivity ratio [3] was 53.6.
Work on `CN1CCN(C23CC(NC(=O)CN4CCCC4)C(C(c4ccccc4)C2)C(c2ccccc2)C3)CC1` (racemic) yielded a selectivity ratio [1] of 111, an IC50 (Plasmodium falciparum) of 0.28 µM and an IC50 (L6) of 27.8 µM. For the same compound, the IC50 [2] was 0.25 µM and the selectivity ratio [3] was 99.3.
With `c1ccc(C2CC3(N4CCCCC4)CCN(CCCN4CCCCC4)C2C(c2ccccc2)C3)cc1` (racemic) the selectivity ratio [1] was 7.5.
For `CN1CCN(C23CCN(CCCN4CCCCC4)C(C(c4ccccc4)C2)C(c2ccccc2)C3)CC1` (racemic), the selectivity ratio [1] was 11.4, the IC50 (Plasmodium falciparum) was 0.05 µM and the Time (Plasmodium berghei [4]) was 4 days. The Activity (Plasmodium berghei [5]) was 11%, the IC50 (L6) was 28.9 µM and the IC50 [2] was 2.54 µM. For the same compound, the selectivity ratio [3] was 577.
